Sampled rows, rich in hits. Any-hit rate of the full collection: about 2.7%.
FLuc inh counter – firefly luciferase enzyme inhibitors, primary screen, artefact control for luciferase-based inhibitor screens, biochemical, luminescence, ATPLite; Luciferin 4-monooxygenase (Photinus pyralis), P08659; 10 min; inhibition, % at 10 µM; 200,000 compounds, 1.5% hits; AID 1006, 2008;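 active = inhibition above about 50% when tested at 10 µM, limit read from the data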
ABCB1 block – ABCB1 efflux pump inhibitors, primary screen, cell-based, multiplex, flow cytometry, ABCG2 counter-screen; CCRF-Adr cells, JC-1 efflux; AID 1326, 2008; inhibition, % at 6.6 µM; ATP-dependent translocase ABCB1 (Homo sapiens), P08183; 190,000 compounds, 0.067% hits; in the data active = inhibition above about 40%;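 note: 0% = vehicle and 100% = reference inhibitor; higher value means more JC-1 retained so stronger ABCB1 efflux block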
Measles CPE – compounds protecting cells from measles virus cytopathic effect, primary screen, measles RdRp inhibitor project, single point, MLSMR library, absorbance; Measles virus-infected cells, CPE protection; protection (pct of control), % at 4 µM; 140,000 compounds, 1.5% hits; AID 841, 2007; in the data active = protection mostly above about 24%, no sharp cut-off; inactive = mostly below about 26%
FLuc stim CS – FLuc activators, initial screening, artefact control for FLuc-dependent activation tests, biochemical, ATPlite luminescence | AID 1027, 2008 | activation factor at 10 µM | 200,000 tested, under 10 active | Luciferin 4-monooxygenase (Photinus pyralis), P08659 | ATPlite luciferase biochemical, 10 min; 0 = ATP-free wells, 1 = DMSO control;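 active = luciferase activation factor, scaled between plate controls, of at least 2 with compound at 10 µM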
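System: Luciferase/luciferin detection reagent, cell-free biochemical luciferase assay | Medium: PBS buffer for ATP | Dosing: Test compounds dosed from 2 mM stocks in 100% DMSO | Timing: 10 min at ambient temperature | Signal: Luminescence measurement of luciferase light output | Evaluation: Luciferase activation, seen as luminescence increase over controls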
DTT redox prof – compounds producing H2O2 with reducing agent – biochemical, NIH compound library profiling, artefact control for MLSCN library redox annotation, primary screen; DTT-dependent redox cycling H2O2, phenol red/HRP absorbance; 100% = 100 µM peroxide control, 0% = buffer; 200,000 compounds, 0.03% hits; activation, % at 10 µM;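 active = activation of at least 50% relative to the plate's high and low controls in the primary single-dose screen; inactive = activation below 50%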;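 note: compound incubated with DTT at 0.8 mM final as the reducing agent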
ABCG2 inh – ABCG2 efflux pump inhibitors, primary screen, multiplex with ABCB1, IgMXP3 cells, flow cytometry; Broad substrate specificity ATP-binding cassette transporter ABCG2 (Homo sapiens), Q9UNQ0; JC-1 efflux; inhibition, % at 6.6 µM; 190,000 compounds, 0.1% hits; AID 1325, 2008;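 active = inhibition above 80%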;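 note: 0% = DMSO and 100% = nicardipine control wells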
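Assay system – ABCG2 IgMXP3 and barcoded ABCB1 CCRF-Adr cell mix · Input – 3 million cells/mL in well · Reagent – JC-1 fluorescent substrate · Compound – single test compound dose, 6.6 µM final · Timing – 10 min exposure at 25 °C with rotation, no wash · Detection – flow cytometry of retained JC-1 fluorescence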
Starred values were filed as active, the others as inactive; . = not tested or not shown.

SMILES	FLuc inh counter	ABCB1 block	Measles CPE	FLuc stim CS	DTT redox prof	ABCG2 inh
C=CCN=C1NN=C(c2ccc3c(c2)OCCO3)CS1	94*	-3	.	0.1	0	-2
O=C(Cn1cc(C(=O)C(F)(F)F)c2ccccc21)N1CCOCC1	-6	0	.	1.1	0	1
O=C(c1ccc(CNS(=O)(=O)c2ccccc2)cc1)N1CCN(Cc2ccccc2)CC1	-1	1	28*	1	0	1
CCOc1ccc(C(=O)NCC(=O)OC2CCOC2=O)cc1OCC (configuration not stated)	3	0	42*	1	0	0
CCOc1ccc(NC(=O)CN(c2ccc(OC)cc2)S(C)(=O)=O)cc1	3	1	12	1	1	1
CCN1CCN(C(=S)c2ccc(OCC(=O)N3CCOCC3)cc2)CC1	-4	0	6	1	0	1
Cn1c(NC(=O)/C=C\c2ccccc2)cc(=O)n(C)c1=O	14	0	.	0.9	0	3
Cc1cc2c(c(=O)o1)C(C13C=CC(CC1)C3)C(C#N)=C(N)O2 (configuration not stated)	-5	0	31*	1.1	4	5
CN(C)CCCOC(=O)COc1ccc(C(C)(C)C)cc1	0	0	25*	1	0	0
O=C(COC(=O)CCCNC(=O)c1ccc(Cl)cc1)Nc1ccc(Br)cc1	9	0	112*	0.9	0	2
c1ccc(-c2n[nH]c(-c3ccccn3)n2)cc1	30	0	8	0.7	0	12
O=C(c1ccccc1)N1CCN(c2ccc([N+](=O)[O-])c(NCC3CCCO3)c2)CC1 (configuration not stated)	-3	3	.	1	0	30
COc1ccc(-c2csc(NC(=S)NC(=O)c3ccco3)n2)cc1	-5	0	.	1	-1	6
O=C(CCNc1cccc(Cl)c1)c1ccco1	-9	1	7	1.1	-2	34
Cc1cc(C)n(C(=O)CCCn2cc([N+](=O)[O-])cn2)n1	-1	1	.	1	1	6
O=c1cc(N2CCCCC2)c(-c2ccccc2)nn1Cc1ccccc1Cl	-5	1	21	1	-7	4
COc1ccc(/C=N/n2c(N)c(S(=O)(=O)c3cccs3)c3nc4ccccc4nc32)cc1OC	-5	1	32*	1	0	4
CCN(CC)S(=O)(=O)c1ccc(/C=C/C(=O)OCC(=O)Nc2ccc(C(N)=O)cc2)cc1	-6	0	.	1.1	-2	-2
Cc1nc(SCC(=O)N2CC(C)OC(C)C2)nc(C)c1C (configuration not stated)	-3	0	26*	1	1	-6
CCCCC1C(=O)N(c2ccccc2)N(c2ccccc2)C1=O	2	1	60*	1	0	2
Cn1c(CNS(=O)(=O)c2ccc(Cl)cc2)n[nH]c1=S	-3	0	5	1	3	0
N/C(=N\OC(=O)c1cccs1)c1ccccc1	94*	0	6	0.1	0	10
COc1ccc(C(=O)NCc2nnc(SCC(=O)Nc3ccccc3OC)n2C)cc1	18	0	.	0.8	1	6
O=C(Nc1nc2c(s1)CCCC2)c1cccnc1	35	0	3	0.6	-2	2
Cc1ccc(Cc2nc(-c3ccccn3)no2)cc1	27	1	6	0.7	2	3
SMILES	FLuc inh counter	ABCB1 block	Measles CPE	FLuc stim CS	DTT redox prof	ABCG2 inh
Cc1ccc(C=Nc2ccc(N(C)C)cc2)o1	76*	-1	7	0.2	-2	-1
O=C(O)c1ccccc1-c1cn2cc(Cl)ccc2n1	62*	0	.	0.4	-1	7
O=C(N/N=C/c1cccc(OC(=O)c2ccco2)c1)c1ccc(F)cc1	63*	0	6	0.4	0	0
COC(=O)c1ccc2nc(NC(=O)C(C)(C)C)sc2c1	95*	1	.	0	-2	13
O=c1[nH]c2ccc(Br)cc2c(-c2ccccc2)c1CN1CCOCC1	-6	1	23	1.1	1	3
O=Cc1cccn1-c1ccc(O)cc1	-2	1	.	1	0	6
CCCn1c(/C=C/c2ccccc2)nc2ccccc21	72*	1	16	0.3	-4	25
NC(=O)NC(CC(=O)OCC(=O)NC(=O)NCc1ccco1)c1ccc(Cl)cc1 (configuration not stated)	0	1	2	1	-1	4
O=C(O)c1ccc2c(c1)C(=O)N(c1ncccn1)C2=O	-3	0	21	1	0	0
COc1cc(OC)cc(C(=O)NCC(=O)OC2CCOC2=O)c1 (configuration not stated)	-8	0	6	1.1	0	0
Fc1ccc(-c2nnc(-c3ccc(Cl)cc3)o2)cc1	25	1	6	0.8	1	4
CCCCn1c(C)nc2c(=O)n(C)c(=O)[nH]c21	-8	0	29*	1.1	0	1
COCCCNC(=O)CN(c1ccc(OC)cc1)S(=O)(=O)c1ccc(NC(C)=O)cc1	-2	0	53*	1	0	3
C[C@H](NC(=O)c1ccccc1Cl)C(=O)OC(C(=O)Nc1cc(C(F)(F)F)ccc1Cl)c1ccccc1 (some centres not stated)	-4	2	58*	1	0	13
O=c1[nH]cnc2scc(-c3ccc(-c4ccccc4)cc3)c12	60*	0	13	0.4	0	4
O=C(Nc1ccc(Cl)c(Cl)c1)c1ccc(Cn2c(=O)[nH]c3ccsc3c2=O)cc1	-5	0	23*	1.1	1	0
Fc1cccc(CSc2nc3ccncc3[nH]2)c1	78*	1	15	0.2	0	10
CCCCCc1nc2c(C#N)c(-c3ccc(Cl)cc3)ccn2n1	-4	0	7	1	2	15
O=C(O)c1cccc(COc2ccccc2Cl)c1	63*	1	14	0.4	.	7
c1ccc2c(-n3cccn3)cccc2c1	6	1	39*	0.9	0	4
CC(C)CNC(=O)CC(=O)N/N=C/c1cccs1	-1	0	25*	1	-1	-4
O=C(Nc1ccc(N2CCCCC2)cc1)c1ccccn1	97*	1	.	0	-1	2
